Molecules are shown by their SMILES. pIC50: −log10 of the molar value.

The term pIC50 denotes the negative decadic logarithm of the IC50, by convention in mol/L.

The target of experiment [1] is Glutamate NMDA receptor. The experiment in a line: Displacement of [3H]-MK-801 from rat cortical membranes NMDA receptor by beta counting analysis in absence of spermine. A digest of the protocol: (§1)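 Membranes from rat frontoparietal cortex and hippocampus, prepared in 50 mM Tris acetate pH 7.0. 5 nM [3H]MK-801 was incubated with membranes (~1 mg wet tissue) for 3 h at 23 °C in 10 mM Tris acetate pH 7.0 with 10 µM glutamate and glycine, in triplicate, with or without 30 µM spermine. Compounds were tested at 3–4 concentrations. Nonspecific binding was set with 100 µM (S)-ketamine. Bound ligand was filtered and scintillation-counted. Spermine sensitivity = IC50 (with spermine)/IC50 (without).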

The target in experiment [2] is Glutamate NMDA receptor. The experiment can be described thus: Displacement of [3H]-MK-801 from rat cortical membranes NMDA receptor by beta counting analysis in presence of 30 uM spermine. A digest of the protocol:
as §1
(Displacement assays read how much labelled ligand stays bound in the presence of the test substance.)

Experiment [3] addresses Glutamate NMDA receptor (Rattus norvegicus) (UniProt P35439+Q00959+Q00960+Q00961+Q62645+Q8VHN2+Q9R1M7). The experiment in a line: Ratio of IC50 for displacement of [3H]-MK-801 from rat cortical membranes NMDA receptor in presence of 30 uM spermine to IC50 for displacement of [3H]-MK-801 from rat cortical membranes NMDA receptor in absence of 30 spermine. A digest of the protocol:
as §1

The target of experiment [4] is Glutamate NMDA receptor. The experiment can be described thus: Displacement of [3H]-ifenprodil from rat cortical membranes NMDA receptor by beta counting analysis in absence of spermine.

For `N=C(N)c1ccc(C(=O)NCCCCCCNC(=O)c2ccc(C(=N)N)cc2)cc1`, the negative-log IC50 (pIC50) was 3.58 in experiment [1] and 2.92 in experiment [2]. Further, the Ratio IC50 in experiment [3] is 4.59.
The corresponding values for `N=C(NCCO)c1ccc(N2CCCN(c3ccc(/C(N)=N/CCO)cc3)CC2)cc1` are 5.03, 3.49 and 35.7.
For the compound `N=C(N)c1ccc(N2CCCN(c3ccc(C(=N)N)cc3)CC2)cc1`, the pIC50 in experiment [1] was 6.60; in experiment [2] it was 5.26; in experiment [4] it was 4.72. Moreover, the Ratio IC50 in experiment [3] stood at 20.4.
The corresponding values for `Cc1ccc(S(=O)(=O)N(CCOc2ccc(C(=N)N)cc2)CCOc2ccc(C(=N)N)cc2)cc1` are 6.62, 5.88, 6.39 and 6.28.
Consider `c1cc(N2CCCN(c3ccc(C4=NCCN4)cc3)CC2)ccc1C1=NCCN1`, for which the pIC50 was 5.52 in experiment [1] and 4.04 in experiment [2]. Also, the Ratio IC50 in experiment [3] worked out at 30.1.
The corresponding values for `c1cc(N2CCCN(c3ccc(C4=NCCCN4)cc3)CC2)ccc1C1=NCCCN1` are 4.89, 3.84 and 11.7.
On the same counts, the results for `N=C(NC1CCCC1)c1ccc(N2CCCN(c3ccc(C(=N)NC4CCCC4)cc3)CC2)cc1` are 5.09, 4.07 and 10.6.
The corresponding values for `N=C(N)c1ccc(NC(=O)CCCCCCCCC(=O)Nc2ccc(C(=N)N)cc2)cc1` are 4.80, 4.20 and 4.07.
As to `N=C(N)c1ccc(-c2ccc(-c3ccc(-c4ccc(C(=N)N)cc4)nc3)cn2)cc1`, the pIC50 was 4.57 in experiment [1] and 4.52 in experiment [2]. Moreover, in experiment [3], the Ratio IC50 stood at 1.24.
The corresponding values for `N=C(N)c1ccc(-c2ccc(-c3ccc(C(=N)N)cc3)s2)cc1` are 5.18, 4.75 and 2.61.
On the same counts, the results for `N=C(N)c1ccc(NCCCCCCCCNc2ccc(C(=N)N)cc2)cc1` are 5.14, 4.51 and 4.37.
The corresponding values for `CCCCNC(=N)c1ccc(N2CCCN(c3ccc(C(=N)NCCCC)cc3)CC2)cc1` are 5.00, 3.99 and 11.2.
`N=C(N)c1ccc(NC(=O)c2cccc(C(=O)Nc3ccc(C(=N)N)cc3)c2)cc1`: the pIC50 in experiment [1] was 4.37; in experiment [2], 4.44. The Ratio IC50 in experiment [3] was 0.97.
On the same counts, the results for `CC(C)/N=C(\N)c1ccc(N2CCCN(c3ccc(/C(N)=N/C(C)C)cc3)CC2)cc1` are 4.75, 3.41 and 25.3.
The corresponding values for `N=C(N)c1ccc(NC(=O)c2ccc(C(=O)Nc3ccc(C(=N)N)cc3)o2)cc1` are 3.82, 3.82 and 1.01.
On the same counts, the results for `N=C(N)c1ccc(-c2ccc(-c3nc4ccc(C(=N)N)cc4[nH]3)s2)cc1` are 5.49, 4.87 and 4.14.
Regarding `N=C(N)c1ccc(C(=O)Nc2cccc(NC(=O)c3ccc(C(=N)N)cc3)n2)cc1`, the pIC50 is 3.90 in experiment [1] and 3.63 in experiment [2]. Further, the Ratio IC50 in experiment [3] amounted to 1.85.
With `N=C(N)c1ccc(NC(=O)CCCCCCCC(=O)Nc2ccc(C(=N)N)cc2)cc1`, the values for the pIC50 in experiment [1] and in experiment [2] were 4.58 and 3.95, respectively. The Ratio IC50 in experiment [3] came out at 4.25.
The corresponding values for `N=C(N)c1ccc(NC(=O)CCCCCCC(=O)Nc2ccc(C(=N)N)cc2)cc1` are 4.64, 3.77 and 7.25.
On the same counts, the results for `N=C(NC1CCCC1)c1ccc(N2CCN(c3ccc(C(=N)NC4CCCC4)cc3)CC2)cc1` are 5.03, 3.80 and 19.3.
On the same counts, the results for `N=C(NC1CC1)c1ccc(N2CCCN(c3ccc(C(=N)NC4CC4)cc3)CC2)cc1` are 4.95, 3.67 and 19.9.
With `CC/N=C(\N)c1ccc(-c2ccc(-c3ccc(/C(N)=N/CC)cc3)o2)cc1`, the pIC50 in experiment [1] is 4.91; in experiment [2], 4.51. Further, in experiment [3], the Ratio IC50 is 2.56.
With `N=C(N)c1ccc(C(=O)NCCCNC(=O)c2ccc(C(=N)N)cc2)cc1`, the pIC50 in experiment [1] and in experiment [2] was less than 3.00 throughout.
On to `N=C(N)c1ccc(NC(=O)CCCCCCCCCCC(=O)Nc2ccc(C(=N)N)cc2)cc1`, for which the pIC50 is 5.02 in experiment [1] and 4.56 in experiment [2]. The Ratio IC50 in experiment [3] stood at 2.98.
Regarding `N=C(N)c1ccc(NC(=O)CCCCCC(=O)Nc2ccc(C(=N)N)cc2)cc1`, the pIC50 in experiment [1] and in experiment [2] was less than 3.00 each time.
Take `N=C(N)c1ccc(-c2ccc(-c3ccc(C(=N)N)cc3)c(F)c2)cc1`: the pIC50 in experiment [1] is 5.00; in experiment [2], 4.47. In experiment [3], the Ratio IC50 came to 4.63.
On the same counts, the results for `N=C(N)c1ccc(NCCCCNc2ccc(C(=N)N)cc2)cc1` are 5.34, 4.07 and 17.2.
The corresponding values for `C/N=C(\N)c1ccc(-c2ccc(-c3ccc(/C(N)=N/C)cc3)o2)cc1` are 5.16, 4.62 and 3.47.
The corresponding values for `CCCNC(=N)c1ccc(N2CCN(c3ccc(C(=N)NCCC)cc3)CC2)cc1` are 4.80, 3.43 and 21.8.
`N=C(N)c1ccc(C(=O)NCCCCCNC(=O)c2ccc(C(=N)N)cc2)cc1`: the pIC50 is 3.16 in experiment [1] and less than 3.00 in experiment [2].
Consider `c1cc(N2CCN(c3ccc(C4=NCCN4)cc3)CC2)ccc1C1=NCCN1`, for which the results for the pIC50 in experiment [1] and in experiment [2] were 5.19 and 3.97, respectively. Further, the Ratio IC50 in experiment [3] was found to be 15.1.
On the same counts, the results for `N=C(N)c1ccc(-c2ccc(-c3ccc(C(=N)N)s3)s2)s1` are 5.27, 5.17 and 1.5.
On the same counts, the results for `CCCC/N=C(/N)c1ccc(N2CCN(c3ccc(/C(N)=N\CCCC)cc3)CC2)cc1` are 4.99, 3.86 and 16.
On the same counts, the results for `N=C(N)c1ccc(NC(=O)CCCCC(=O)Nc2ccc(C(=N)N)cc2)cc1` are 3.78, 3.36 and 3.46.
As for `CC(C)NC(=N)c1ccc(NC(=O)c2ccc(C(=O)Nc3ccc(C(=N)NC(C)C)cc3)o2)cc1`, the pIC50 in experiment [1] was 4.97; in experiment [2], 3.76. Moreover, the Ratio IC50 in experiment [3] was 16.9.
The corresponding values for `N=C(NC1CC1)c1ccc(N2CCN(c3ccc(C(=N)NC4CC4)cc3)CC2)cc1` are 4.71, 3.33 and 21.8.
`N=C(N)c1ccc(OCCCOc2ccc(C(=N)N)cc2)cc1` [PROPAMIDINE]: the pIC50 in experiment [1] is 5.26.
`CC(C)(C)/N=C(\N)c1ccc(N2CCCN(c3ccc(/C(N)=N/C(C)(C)C)cc3)CC2)cc1`: the pIC50 in experiment [1] was 4.46; in experiment [2], 3.25. Further, in experiment [3], the Ratio IC50 was determined as 16.8.
Regarding `N=C(N)NCCCCNC(=N)N`, the Ratio IC50 in experiment [3] came out at 33.6.
As to `NC(N)=NCCCCN=C(N)N` [ARCAINE], the pIC50 was 5.34 in experiment [1], 3.71 in experiment [2] and 4.61 in experiment [4].
Regarding `N=C(N)c1ccc(C(=O)NCCCCNC(=O)c2ccc(C(=N)N)cc2)cc1`, the negative-log IC50 (pIC50) in experiment [1] and in experiment [2] was less than 3.00 in each case.
For `N=C(N)c1ccc(-c2ccc(-c3ccc(-c4ccc(C(=N)N)o4)s3)s2)o1`, the pIC50 was 5.30 in experiment [1] and 4.93 in experiment [2]. Also, in experiment [3], the Ratio IC50 was found to be 4.26.
In the case of `N=C(N)c1ccc(-c2ccc(-c3ccc(C(=N)N)cc3)o2)cc1` [FURAMIDINE], the pIC50 is 5.37 in experiment [1] and 5.13 in experiment [2]. Besides, the Ratio IC50 in experiment [3] worked out at 2.37.
On to `N=C(N)c1ccc(NCCCCCCCNc2ccc(C(=N)N)cc2)cc1`, for which the pIC50 in experiment [1] is 5.33; in experiment [2] it was 4.60. Further, the Ratio IC50 in experiment [3] was 5.37.
On the same counts, the results for `CC(C)/N=C(/N)c1ccc(N2CCN(c3ccc(/C(N)=N\C(C)C)cc3)CC2)cc1` are 4.67, 3.26 and 32.9.
On the same counts, the results for `c1cc(N2CCN(c3ccc(C4=NCCCN4)cc3)CC2)ccc1C1=NCCCN1` are 4.62, 3.58 and 13.6.
On the same counts, the results for `N=C(N)c1ccc(NCCCCCCNc2ccc(C(=N)N)cc2)cc1` are 5.36, 4.62 and 5.26.
Take `N=C(N)c1ccc(NC(=O)c2ccc(C(=O)Nc3ccc(C(=N)N)cc3)cc2)cc1`: the pIC50 in experiment [1] was 4.27; in experiment [2], 4.28. In addition, the Ratio IC50 in experiment [3] stood at 0.96.
`N=C(N)c1ccc(OCCCCOc2ccc(C(=N)N)cc2)cc1` gave a pIC50 in experiment [1] of 4.75.
Consider `N=C(NCCCO)c1ccc(N2CCCN(c3ccc(/C(N)=N/CCCO)cc3)CC2)cc1`, for which the pIC50 in experiment [1] is 4.39; in experiment [2], 3.37. In addition, in experiment [3], the Ratio IC50 amounted to 9.72.
Regarding `NCCCCCCCCCCCCN`, the values for the pIC50 in experiment [2] and in experiment [4] were 3.61 and 3.02, respectively. The Ratio IC50 in experiment [3] was determined as 32.9.

Source of the values: ChEMBL document CHEMBL3593210, “Pentamidine analogs as inhibitors of [(3)H]MK-801 and [(3)H]ifenprodil binding to rat brain NMDA receptors” (Bioorg Med Chem, 2015).
